Activity calls are given as the source filed them. No cut-off for these calls is given here.
How the values were obtained:
[1] = target: Interleukin-6 (Homo sapiens) (UniProt P05231); assay: Inhibition of IL-6 signaling pathway in human HepG2 cells transfected with p-STAT3-Luc assessed as reduction in IL-6 induced STAT3 phosphorylation at 20 ug/ml preincubated for 1 hr followed by IL-6 induction measured after 10 mins by immunoblot analysis; assay type: cell-based
Summary of the method: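 HepG2 cells were grown in MEM to 80% confluence and serum-starved for 6 h. They were treated with compound for 1 h, then with IL-6 (20 ng/ml) for 10 min. Lysates were run on SDS-PAGE and immunoblotted with anti-phospho-STAT3. Scanned band intensity was expressed relative to the IL-6-only band, set at 100%.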

[2] = Cytotoxicity against human HepG2 cells assessed as cell viability at 10 ug/ml after 48 hrs by MTT assay; assay type: cell-based; conditions: read-out: Activity
Summary of the method: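 HepG2 cells in MEM with 10% FBS were exposed to compound at 1, 3, 10, 30 or 100 µg/ml for 48 h, then given MTT for 3 h. Formazan was dissolved in DMSO and OD read at 570 nm. Triplicates from three independent experiments, mean ± SE.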

TH2 cell [3] = assay: Antiinflammatory activity in C57BL6 mouse CD4-positive T-effector TH2 cells assessed as suppression of IL-13 levels at 10 uM preincubated for 3 to 4 days followed by anti-CD3 stimulation for 24 hrs by ELISA; assay type: functional, cell-based
[4] = Proinflammatory activity in C57BL6 mouse CD4-positive T-effector Th1 cells assessed as increase in anti-CD3/IL-12-induced IFNgamma levels at 10 uM preincubated for 3 to 4 days followed by anti-CD3 stimulation for 24 hrs by ELISA; assay type: ADME, cell-based; conditions: th1, 24 h
Summary of the method: (§1)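 CD4+ T cells were isolated from C57BL6 mouse lymph node and spleen and primed with anti-CD3 (2 µg/ml) plus anti-CD28 (1 µg/ml) for 24 h. Compound (10 µM) was added with IL-12 (10 ng/ml) and anti-IL-4 (5 µg/ml), renewed every other day for 3-4 days, then cells were restimulated with anti-CD3 (1 µg/ml) for 24 h. Supernatant cytokine was measured by sandwich ELISA with peroxidase-streptavidin and OD read-out.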

[5] = Proinflammatory activity in C57BL6 mouse CD4-positive T-effector Th1 cells assessed as increase in anti-CD3/IL-12-induced IL-2 levels at 10 uM preincubated for 3 to 4 days followed by anti-CD3 stimulation for 24 hrs by ELISA; assay type: ADME, cell-based; conditions: th1, 24 h; summary of the method: as §1
TH2 cell [6] = assay: Antiinflammatory activity in C57BL6 mouse CD4-positive T-effector TH2 cells assessed as suppression of IL-5 levels at 10 uM preincubated for 3 to 4 days followed by anti-CD3 stimulation for 24 hrs by ELISA; assay type: functional, cell-based
TH2 cell [7] = assay: Antiinflammatory activity in C57BL6 mouse CD4-positive T-effector TH2 cells assessed as suppression of IL-4 levels at 10 uM preincubated for 3 to 4 days followed by anti-CD3 stimulation for 24 hrs by ELISA; assay type: functional, cell-based
Summary of the method: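 Mouse C57BL6 lymph node and spleen CD4+ T cells were primed for 24 h with anti-CD3 (2 µg/ml) and anti-CD28 (1 µg/ml). Th2 polarization used IL-4 (10 ng/ml) and anti-IFN-γ (1 µg/ml) with compound at 10 µM, refreshed every other day for 3-4 days. Cells were restimulated with anti-CD3 (1 µg/ml) for 24 h, and supernatant IL-4 was measured by biotin/streptavidin-peroxidase sandwich ELISA.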

Th17 = assay: Antiinflammatory activity in C57BL6 mouse CD4-positive T-effector Th17 cells assessed as suppression of IL-17 levels at 10 uM preincubated for 3 to 4 days followed by anti-CD3 stimulation for 24 hrs by ELISA; assay type: functional, cell-based
Th1 [8] = assay: Antiinflammatory activity in C57BL6 mouse CD4-positive T-effector Th1 cells assessed as suppression of anti-CD3/IL-12-induced IL-2 levels at 10 uM preincubated for 3 to 4 days followed by anti-CD3 stimulation for 24 hrs by ELISA; assay type: functional, cell-based; summary of the method: as §1
Th1 [9] = assay: Antiinflammatory activity in C57BL6 mouse CD4-positive T-effector Th1 cells assessed as suppression of anti-CD3/IL-12-induced IFNgamma levels at 10 uM preincubated for 3 to 4 days followed by anti-CD3 stimulation for 24 hrs by ELISA; assay type: functional, cell-based; summary of the method: as §1

Interleukin-6 (Homo sapiens), sequence (P05231 whole entry): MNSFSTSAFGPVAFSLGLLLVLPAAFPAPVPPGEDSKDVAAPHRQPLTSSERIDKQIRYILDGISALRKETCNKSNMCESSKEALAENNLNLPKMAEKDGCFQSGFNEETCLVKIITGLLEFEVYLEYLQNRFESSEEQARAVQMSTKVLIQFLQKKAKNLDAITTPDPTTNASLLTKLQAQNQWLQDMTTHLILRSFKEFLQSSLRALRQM

| Compound | inhibition [1] [%] | viability at 48 h, 10 ug/ml [2] [%] | other results |
| --- | --- | --- | --- |
| CCc1ccc(Nc2nc3cc(NC(=O)c4ccc(CC)cc4)ccc3o2)cc1 | 63.3 |  |  |
| CCCCCCCc1ccc(C(=O)Nc2ccc3oc(Nc4ccc(CC)cc4)nc3c2)cc1 | 57.2 |  |  |
| CCc1ccc(Nc2nc3cc(NC(=O)c4ccc(OC)c(OC)c4)ccc3o2)cc1 | 26.2 |  |  |
| CCc1ccc(Nc2nc3cc(NC(=O)c4ccc([N+](=O)[O-])cc4Cl)ccc3o2)cc1 | 20 |  |  |
| CCc1ccc(Nc2nc3cc(NC(=O)c4ccc(Cl)c(Cl)c4)ccc3o2)cc1 | 69.3 |  |  |
| CCc1ccc(Nc2nc3cc(N)ccc3o2)cc1 | 97.5 | 70.8 | Activity (TH2 cell [3]): Active; Activity (Th1 [8]): Active; Activity (TH2 cell [6]): Active; Activity (TH2 cell [7]): Active; Activity (Th1 [9]): Active; Activity (Th17): Active |
| CCc1ccc(Nc2nc3cc(NC(=O)c4cc(OC)c(OC)c(OC)c4)ccc3o2)cc1 | 83.7 | 16.4 |  |
| CCc1ccc(Nc2nc3cc(NC(=O)c4cc([N+](=O)[O-])ccc4Cl)ccc3o2)cc1 | 65.6 |  |  |

Further lines, with some results ahead:

| inhibition [1] [%] | Compound | viability at 48 h, 10 ug/ml [2] [%] | other results |
| --- | --- | --- | --- |
| 93.1 | CCc1ccc(Nc2nc3cc(NC(=O)c4ccccc4)ccc3o2)cc1 | 65.6 |  |
| 12.1 | CCc1ccc(Nc2nc3cc(NC(=O)c4ccc(Cl)cc4)ccc3o2)cc1 |  | Activity (TH2 cell [3]): inactive; Activity [4]: Toxic; Activity [5]: Toxic; Activity (TH2 cell [6]): inactive; Activity (TH2 cell [7]): inactive; Activity (Th17): inactive |
| 84.6 | CCc1ccc(Nc2nc3cc(NC(=O)c4ccccc4Nc4cccc(C(F)(F)F)c4)ccc3o2)cc1 | 38.2 |  |
| 61.7 | CCc1ccc(Nc2nc3cc(NC(=O)Cc4ccccc4)ccc3o2)cc1 |  |  |
| 50.2 | CCc1ccc(Nc2nc3cc(NC(=O)c4cc(F)cc(C(F)(F)F)c4)ccc3o2)cc1 |  |  |
| 86.5 | CCc1ccc(Nc2nc3cc(NC(=O)c4ccc(C(C)(C)C)cc4)ccc3o2)cc1 | 59.8 |  |
| 91.7 | CCc1ccc(Nc2nc3cc(NC(=O)c4cccc(CCl)c4)ccc3o2)cc1 | 41.1 |  |
| 58 | CCOc1ccccc1C(=O)Nc1ccc2oc(Nc3ccc(CC)cc3)nc2c1 |  |  |
